An excerpt weighted towards active compounds, which were near 1.7% of everything screened.
V-ATPase pH: regulators of yeast V-ATPase proton pumping, primary screen, pHLuorin cytosolic pH fluorescence | AID 504577, 2011 | response, % at 10 µM | S. cerevisiae | 350,000 compounds, 0.37% hits; in the data active = response mostly above about 7.3%, no sharp cut-off; inactive = mostly below about 5.4%; also: actives read high
NTR1 agonist: agonists of human NTR1, primary screen, imaging, U2OS cells, beta-arrestin-GFP, high content; Neurotensin receptor type 1 (Homo sapiens), P30989; NTR1-U2OS beta-arrestin-GFP spot imaging, agonist mode; activation, % at 20 µM; 330,000 compounds, 0.17% hits; AID 493036, 2011;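 active = activation at or above 40% of the spot to cytoplasm intensity ratio, with at least 20 cells analyzed; inconclusive = wells under 20 cells, flagged as cytotoxic or low count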;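 also: 0% = DMSO without peptide and 100% = 100 nM NTR1 peptide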
SR-BI DiI-HDL act: activators of SR-BI mediated DiI-HDL uptake, primary screen, ldlA[mSR-BI] CHO cells, DiI fluorescence; 3 h; 100 = double the neutral-control signal; activation, % at 12.5 µM; 320,000 compounds, 0.096% hits;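 active = mean replicate activation of at least 60% and every replicate at or above 60%; inconclusive = mean or all-replicate condition met, but not both; inactive = mean below 60% and not all replicates reaching 60%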;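 also: 0% = median plate neutral-control signal and 100% = twice that signal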
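system = CHO ldlA[mSR-BI] cells, LDL receptor-null, SR-BI overexpressing | medium = Ham's F12 with 0.5% BSA, HEPES 25 mM, pH 7.4 | probe or stimulus = DiI-HDL 10 µg/mL | compound dosing = single-point compound dose | incubation = compound exposure 3 h, 37 °C | technique = DiI fluorescence, bottom read | read-out = cell-associated DiI fluorescence as measure of HDL uptake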
SR-BI HDL uptake: inhibitors of SR-BI mediated HDL lipid uptake, primary screen, ldlA[mSR-BI] cells, fluorescence, single point | AID 488896, 2010 | ldlA[mSR-BI] CHO cells, DiI-HDL uptake fluorescence, 3 h | 320,000 compounds, 0.96% hits | inhibition, % at 12.5 µM | Scavenger receptor class B member 1 (Mus musculus), Q61009;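 active = mean replicate inhibition of at least 70% and a set share of replicates each scoring 70 or more; inconclusive = meets just one of the two criteria; inactive = fails both criteria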;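 also: 0% = median of neutral control wells and 100% = median of positive control wells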
Target sequence (Q61009 whole entry, looked up): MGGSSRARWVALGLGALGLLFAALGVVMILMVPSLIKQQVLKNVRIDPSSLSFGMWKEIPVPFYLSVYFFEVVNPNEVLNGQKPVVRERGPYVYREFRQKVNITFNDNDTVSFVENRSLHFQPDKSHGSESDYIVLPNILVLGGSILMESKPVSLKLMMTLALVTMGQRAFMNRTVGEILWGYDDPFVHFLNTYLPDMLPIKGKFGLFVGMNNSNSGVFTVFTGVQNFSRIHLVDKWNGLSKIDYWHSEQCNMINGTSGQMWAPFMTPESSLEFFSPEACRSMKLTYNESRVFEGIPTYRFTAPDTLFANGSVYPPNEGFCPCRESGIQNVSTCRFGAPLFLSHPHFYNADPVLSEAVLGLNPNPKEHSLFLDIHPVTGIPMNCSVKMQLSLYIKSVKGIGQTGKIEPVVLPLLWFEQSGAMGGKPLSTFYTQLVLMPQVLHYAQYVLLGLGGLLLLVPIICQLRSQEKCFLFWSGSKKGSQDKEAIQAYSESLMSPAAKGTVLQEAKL
Vif inh: HIV Vif self-association inhibitors, primary screen, imaging, HEK293T, single point; inhibition, % at 7.49 µM; HEK293T cells, Vif self-association by quenched fluorescence, 24 h; AID 602346, 2012; 340,000 compounds, 0.35% hits; in the data active = inhibition above about 50%, passing the limit was not always enough; inconclusive = no clear call, values can overlap the other calls; inactive = below about 31%
CaV13 ICDI inh: Primary screen for inhibitors of IQ motif and Ca2+-dependent inactivation inhibitor domain binding in CACNA1D, Förster resonance energy transfer in living cells, … | inhibition, % at 12.3 µM | HEK cells, CFP/YFP FRET ICDI-IQ, plate reader, 10 min; percent FRET-ratio fall versus neutral wells | 340,000 compounds, 0.098% hits;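 active = mean replicate inhibition of at least 30% and at least 1% of replicates passing that level; inconclusive = only one of the two criteria is met; inactive = neither criterion is met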;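 also: 0% = median of the neutral control wells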
DiI quench: quenches DiI-HDL fluorescence, an SR-BI assay artifact; 470 compounds, 20% hits; shares compounds with SR-BI HDL uptake; cell-free DiI-HDL fluorescence quenching, 30 min; AC50, µM (titrated, usually from 35 µM), for the others: top-dose activity change, negative = quenching;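 active = quenching, a falling signal, with AC50 below a set limit tied to the top valid dose, actives reach about 32 µM in these data; inconclusive = no clear call, values can overlap the other calls; inactive = rising signal, and the rest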
Active calls of the source: *; u = inconclusive; x = not tested or not shown.

SMILES | V-ATPase pH | NTR1 agonist | SR-BI DiI-HDL act | SR-BI HDL uptake | Vif inh | CaV13 ICDI inh | DiI quench
Cc1cc(C)c2c(c1)NC(c1cc3c(cc1Br)OCO3)C1CC=CC21 (stereo not given) | 0.1 | x | -70.0 | u | 0.3 | -5.7 | -14.3%
O=C(N[C@H](C(=O)N1CCC[C@H]1C(=O)NCCc1ccccc1Cl)C1CCCCC1)c1ccc(Cl)c(Cl)c1 | x | x | x | x | x | -3.3 | x
CCOc1ccc(C(=O)Nc2ccc(S(=O)(=O)N3C[C@@H]4C[C@@H](C3)c3cccc(=O)n3C4)cc2)cc1 | -0.3 | 2.3 | -74.9 | 74.9* | -6.3 | x | -1.3%
COc1cc(NC(=O)C2CC(c3c(F)cccc3Cl)=NO2)c(OC)cc1Cl (stereo not given) | 0.4 | 2.4 | -82.2 | 82.2* | -7.8 | -3.7 | 0.3%
COc1cc(OC)cc(C(=O)N[C@H](C(=O)Nc2nc(-c3cc(OC)ccc3OC)cs2)C(C)C)c1 | -0.2 | 2.9 | -70.8 | u | -1.0 | -6.0 | -1.1%
Cc1ccc(-c2cc(C(F)F)n3ncc(C(=O)N4CCN(c5cccc(C)c5C)CC4)c3n2)cc1 | 0.1 | 10.3 | -45.5 | 45.5 | 5.0 | -1.4 | 0.5%
COc1cccc(CNc2ccc3[nH]c(=O)[nH]c3c2)c1OCc1ccc(F)cc1 | -3.3 | 1.9 | 15.7 | -15.7 | -4.9 | -5.9 | x
CCOc1cc(/C=C2/SC(=Nc3ccccc3)N(Cc3cccnc3)C2=O)ccc1OCC#N | 1.9 | 5.2 | -2.3 | 2.3 | 4.9 | x | x
COc1ccc(OC)c2[nH]c(C(=O)N3CCC(C(=O)O)CC3)cc12 | -0.1 | -0.8 | -74.7 | 74.7* | -8.5 | -13.7 | -3.9%
O=C(Nc1ccccc1)NC1CC2CCC(C1)N2Cc1nnnn1Cc1ccc2c(c1)OCO2 (stereo not given) | 2.4 | 1.3 | -71.4 | u | x | x | 0.8%
O=C(O)c1cccnc1C(=O)O | -1.3 | -0.2 | -3.7 | 3.8 | 15.0 | x | x
Cc1ccc(-c2nn(-c3ccccc3)cc2/C=C/C(=O)OCC(=O)NC2CC2)o1 | 5.5 | 17.1 | -72.4 | 72.4* | -5.2 | -2.0 | 11.3%
COc1ccc(CCNC(=O)c2ccc3c(c2)N(Cc2ccc(F)cc2)CCS3)c(OC)c1 | 1.4 | 2.0 | -82.0 | 82.0* | 4.2 | -7.4 | -12.4%
CN1OC[C@@H]2CN3C(=Nc4cc(C(F)(F)F)cc(C(F)(F)F)c4)Sc4ccccc4[C@@H]3C[C@@H]21 | x | x | x | x | x | -4.0 | x
O=C(O)c1cc(N2C(=O)C=CC2=O)cc(N2C(=O)C=CC2=O)c1 | -1.9 | x | 9.2 | -9.2 | -1.6 | -9.2 | -3.2%
CCOC(=O)Nc1cccc(NC(=O)c2cc(OC)cc(OC)c2)c1 | -1.6 | 1.1 | -74.4 | 74.4* | x | -2.5 | 9.7%
COc1ccccc1C(=O)NCCn1cc(SCC(=O)Nc2nnc(C)s2)c2ccccc21 | 0.7 | 0.7 | -44.2 | 44.2 | -3.1 | x | 0.0%
COCCCN(C(=O)c1ccco1)c1nc(-c2ccc(OC)cc2)cs1 | -2.3 | 3.1 | -110.8 | 110.8* | 0.1 | -4.7 | -0.5%
C/C=C/COC(=O)c1[nH]c2c(c1C)C(=O)CC(c1ccco1)C2 (stereo not given) | 0.2 | -4.0 | -77.8 | 77.8* | -0.3 | -1.6 | -6.9%
CNc1nc(-c2ccc3c(c2)CCN3C(=O)c2ccccc2F)c(C)s1 | -2.6 | 2.4 | -57.2 | 57.2 | 4.4 | -6.1 | -3.7%
CN(C)CCCNc1nc(-c2ccc(Cl)cc2)nc2ccccc12 | 0.1 | 1.2 | 34.0 | -34.0 | -5.0 | -20.5 | x
COCCCNc1nc2c(-c3cccc(C)c3)nnn2c2ccccc12 | -88.9 | 6.2 | -103.1 | 103.1* | 1.0 | -2.8 | 9.7%
O=c1[nH]nc(Cc2ccccc2)c2ccccc12 | 1.5 | 1.2 | 23.0 | -23.0 | 6.4 | -4.2 | x
Cc1cc(C)cc(N2CN=C3SCC(=O)N3C2)c1 | 2.6 | 0.6 | -70.7 | u | 6.6 | -7.1 | -2.5%
CC(C)OCCCNC(=O)Cn1ccc2cc(S(=O)(=O)N3CCCCC3)ccc21 | 0.7 | -0.3 | 4.3 | -4.3 | -3.1 | -7.4 | x
SMILES | V-ATPase pH | NTR1 agonist | SR-BI DiI-HDL act | SR-BI HDL uptake | Vif inh | CaV13 ICDI inh | DiI quench
O=C(O)c1ccc(S(=O)(=O)c2ccc3c(c2)C(=O)N(NC(=O)c2cccnc2)C3=O)cc1 | -1.2 | -0.5 | x | x | -4.7 | -1.6 | x
COc1ccc(OC[C@@H](O)CNC(=O)c2cccc3c2C(=O)c2ccc(-c4ccc(F)cc4OCc4ccccc4)cc2S3(=O)=O)cc1 | 0.5 | 0.0 | -80.2 | 80.2* | -1.2 | x | -18.9%
CCOCCCn1c(=NC(=O)c2cccs2)c(C#N)cc2c(=O)n3cccc(C)c3nc21 | -0.1 | 3.6 | -20.5 | 20.5 | -0.7 | 15.7 | x
O=C(N[C@H](Cc1ccccc1)C(=O)N1CCN(CC(=O)N2CCCC2)CC1)[C@H]1O[C@@H](n2ccc(=O)[nH]c2=O)[C@H](O)[C@@H]1O | x | x | x | x | x | -3.1 | x
CCOC(=O)c1cccc(NC(=O)Nc2cc(OC)ccc2OC)c1 | -2.4 | 4.2 | -109.3 | 109.3* | -3.7 | -3.8 | 4.81µM*
CC(=O)c1ccc(N2CCN(C(=O)c3cc(-c4cccnc4)nc4ccc(Br)cc34)CC2)cc1 | 2.9 | 13.0 | -9.5 | 9.5 | -5.6 | 3.5 | -5.4%
CCOC(=O)c1c(-c2ccccc2)nnn1-c1nc(OCC)nc(N2CCCCC2)n1 | 8.1 | 13.9 | -20.2 | 20.2 | -13.8 | -6.3 | x
Cc1ccc(Sc2nc(-c3ccccc3)nnc2C(F)(F)F)cc1 | 0.0 | 35.5 | -70.1 | u | 2.0 | -3.6 | -1.4%
COc1cc(OC)cc(C(=O)Nc2cccc(NC(=O)c3cc(OC)cc(OC)c3)n2)c1 | -2.0 | 3.1 | -81.9 | 81.9* | -11.6 | 3.7 | 5.7%
Brc1ccc(-c2cn3nc4c(nc3n2)CCCC4)cc1 | -0.6 | -0.6 | -1.9 | 1.9 | x | 0.6 | x
COc1ccc(CC(=O)OC(C)CN2CCCC2)cc1 (stereo not given) | 6.0 | -1.3 | -2.9 | 2.9 | 34.2 | -5.1 | x
CSc1nsc2nc(=O)c(/C=C3\C(C)=Nc4ccc(C)cc43)c(N)n12 | -2.4 | 0.3 | -25.5 | 25.5 | -4.2 | -83.9 | x
COc1ccc(-c2csc(NCCc3nc4cc(Cl)c(N5CCCCC5)cc4n3CCOCCO)n2)cc1 | -4.0 | 12.2 | -83.0 | 83.0* | x | -11.5 | 13µM*
CC(=O)Nc1ccc(NS(=O)(=O)c2ccc3c(c2)n(C)c(=O)n3C)cc1 | -3.1 | 0.0 | 14.5 | -14.5 | 31.1 | -19.7 | x
CC1Cc2ccccc2N1Cc1cc(=O)c(OCC(=O)Nc2ccccc2)co1 (stereo not given) | -2.7 | 2.6 | -3.2 | 3.2 | -4.7 | -6.3 | x

Assay outcomes as filed in PubChem BioAssay.
